≈ marks a conversion by molar mass, not a printed value. Calls of active or inactive are those of the source. No rule for the calls is given here.
How the values were obtained:
[1] = system: Mycobacterium tuberculosis; experiment: Bacteriostatic activity against Mycobacterium tuberculosis H37Rv using iron-replete GAST media after 10 to 14 days by broth microdilution assay; assay type: functional
In short: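 Broth microdilution in GAST supplemented with 200 μM FeCl₃, in quadruplicate, with compounds from DMSO stocks and DMSO-matched controls. Isoniazid served as positive control. Inoculum 10⁴–10⁵ cells/assay, 100 μL/well, 37 °C. OD₆₂₀ was read at 10–14 days, when untreated controls reached 0.2–0.3.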

[2] = system: Mycobacterium tuberculosis; experiment: Bacteriostatic activity against Mycobacterium tuberculosis H37Rv using iron-deficient GAST media after 10 to 14 days by broth microdilution assay; assay type: functional
In short: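 Broth microdilution in iron-deficient GAST, in quadruplicate, with compounds from DMSO stocks and DMSO-matched control wells. Isoniazid served as positive control. Initial density 10⁴–10⁵ cells/assay, 100 μL/well, 37 °C. Growth was read as OD at 620 nm at 10–14 days, when untreated controls reached OD₆₂₀ 0.2–0.3.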

Acinetobacter baumannii [3] = experiment: Antibacterial activity against Acinetobacter baumannii ATCC 19606 using iron-replete M9 minimal media after 15 hrs by broth microdilution assay; assay type: functional, organism-based; conditions: ATCC 19606 = CIP 70.34 = JCM 6841
In short: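 ATCC 19606 grown overnight at 30 °C on LB agar, washed twice in dipyridyl-containing M9/casamino acids medium, then diluted to A600 0.0003 in M9 minimal medium with 0.2% casamino acids plus 200 μM FeCl3. Inhibitors from DMSO at 100 μM final, in triplicate. Controls were tetracycline (100 ng/mL) and 1% DMSO. Incubated at 30 °C, A600 measured at 15 h.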

Acinetobacter baumannii [4] = experiment: Antibacterial activity against Acinetobacter baumannii ATCC 19606 using iron-deficient M9 minimal media after 15 hrs by broth microdilution assay; assay type: functional, organism-based; conditions: ATCC 19606 = CIP 70.34 = JCM 6841
In short: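 ATCC 19606 grown overnight at 30 °C on LB agar, washed twice and resuspended in M9 minimal medium with 0.2% casamino acids and 200 μM dipyridyl. Inoculated at A600 0.0003 in this medium plus 1 μM FeCl3. Inhibitors from DMSO at 100 μM final, in triplicate. Tetracycline (100 ng/mL) and 1% DMSO as controls. Incubated at 30 °C; A600 read at 15 h.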

[5] = Displacement of Fl-Sal-AMS from Mycobacterium tuberculosis MbtA expressed in Escherichia coli after 30 mins by fluorescence polarization assay
[6] = Displacement of Fl-Sal-AMS from Acinetobacter baumanni BasE expressed in Escherichia coli after 30 mins by fluorescence polarization assay; design: species or system Acinetobacter baumannii; conditions: read-out: Kd
[7] = Selectivity ratio of Kd for Mycobacterium tuberculosis MbtA to Kd for Acinetobacter baumanni BasE

Row | SMILES | MIC99 [1] | MIC99 [2] | Activity (Acinetobacter baumannii [3]) | Activity (Acinetobacter baumannii [4]) | Kd [5] | Kd [6] | Selectivity ratio [7]
1 | CCOC(=O)c1cc(-c2ccc(C(=O)c3ccccc3)cc2)nc2c1cnn2Cc1ccncc1 | > 125 µM | > 125 µM | – | – | – | – | –
2 | CCOC(=O)c1cc(-c2ccccc2)nc2c1cnn2Cc1ccncc1 | 125 µM (≈ 44.8 µg/mL) | > 125 µM | inactive | inactive | > 100 µM | 2.16 µM | –
3 | CCOC(=O)c1cc(-c2ccc(Cl)s2)nc2c1cnn2Cc1ccncc1 | 25 µM (≈ 9.97 µg/mL) | 25 µM (≈ 9.97 µg/mL) | – | – | – | – | –
4 | O=C(O)c1cc(-c2ccc(Cl)s2)nc2c1cnn2Cc1ccncc1 | 50 µM (≈ 18.5 µg/mL) | 50 µM (≈ 18.5 µg/mL) | inactive | inactive | – | – | –
5 | O=C(c1ccccc1)c1ccc(-c2cc(C(=O)O)c3cnn(Cc4ccncc4)c3n2)cc1 | > 125 µM | > 125 µM | inactive | inactive | – | – | –
6 | O=C(O)c1cc(-c2ccccc2)nc2c1cnn2Cc1ccncc1 | > 125 µM | > 125 µM | inactive | inactive | – | – | –
7 | CCOC(=O)c1cc(-c2ccc(Oc3ccccc3)cc2)nc2c1cnn2Cc1ccncc1 | 100 µM (≈ 45 µg/mL) | 50 µM (≈ 22.5 µg/mL) | – | – | – | – | –
8 | O=C(O)c1cc(-c2ccc(OCc3ccccc3)cc2)nc2c1cnn2Cc1ccncc1 | – | – | inactive | inactive | 5.4 µM | 0.00214 µM | 1000
9 | O=C(O)c1cc(-c2cccc(Cl)c2)nc2c1cnn2Cc1ccncc1 | – | – | inactive | inactive | 4.6 µM | 0.026 µM | –
10 | Nc1cc(-c2ccccc2)nc2c1cnn2Cc1ccncc1 | – | – | inactive | inactive | 36.4 µM | 0.2 µM | –
11 | O=C(O)c1cc(N2CCOCC2)nc2c1cnn2Cc1ccncc1 | – | – | inactive | inactive | 29.1 µM | 1.45 µM | –
12 | O=C(O)c1cc(NCCCO)nc2c1cnn2Cc1ccncc1 | – | – | inactive | inactive | 97.7 µM | 2.46 µM | –
13 | O=C(O)c1cc(-c2ccc(F)cc2)nc2c1cnn2Cc1ccncc1 | – | – | inactive | inactive | 1.89 µM | 0.028 µM | –
14 | O=C(O)c1cc(-c2ccc(-c3ccc(Br)cc3)cc2)nc2c1cnn2Cc1ccncc1 | – | – | inactive | inactive | 19.7 µM | 0.181 µM | –
15 | O=C(O)c1cc(-c2cccc(O)c2)nc2c1cnn2Cc1ccncc1 | – | – | inactive | inactive | 7.67 µM | 0.124 µM | –
16 | O=C(O)c1cc(-c2ccco2)nc2c1cnn2Cc1ccncc1 | – | – | inactive | inactive | 19.5 µM | 0.342 µM | –

Row | SMILES | MIC99 [1] | MIC99 [2] | Activity (Acinetobacter baumannii [3]) | Activity (Acinetobacter baumannii [4]) | Kd [5] | Kd [6] | Selectivity ratio [7]
17 | CNC(=O)c1cc(-c2ccccc2)nc2c1cnn2Cc1ccncc1 | – | – | inactive | inactive | > 50 µM | 0.42 µM | –
18 | O=C(O)c1cc(-c2cccnc2)nc2c1cnn2Cc1ccncc1 | – | – | inactive | inactive | 16.8 µM | 0.132 µM | –
19 | OCc1cc(-c2ccccc2)nc2c1cnn2Cc1ccncc1 | – | – | inactive | inactive | 16.8 µM | 0.102 µM | –
20 | O=C(O)c1cc(-c2ccc(-c3ccccc3)cc2)nc2c1cnn2Cc1ccncc1 | – | – | inactive | inactive | 3.5 µM | 0.125 µM | –
21 | COc1ccc(-c2cc(C(=O)O)c3cnn(Cc4ccncc4)c3n2)cc1 | – | – | inactive | inactive | 3.23 µM | 0.0782 µM | –
22 | CCCCCCCCOc1ccc(-c2cc(C(=O)O)c3cnn(Cc4ccncc4)c3n2)cc1 | – | – | inactive | inactive | > 50 µM | 0.191 µM | –
23 | COc1ccc(COc2ccc(-c3cc(C(=O)O)c4cnn(Cc5ccncc5)c4n3)cc2)cc1 | – | – | inactive | inactive | 5.8 µM | 0.0445 µM | –
24 | NC(=O)c1ccc(-c2cc(C(=O)O)c3cnn(Cc4ccncc4)c3n2)cc1 | – | – | inactive | inactive | 1 µM | 0.288 µM | –
25 | CN(C)C(=O)c1cc(-c2ccccc2)nc2c1cnn2Cc1ccncc1 | – | – | inactive | inactive | > 50 µM | 0.334 µM | –
26 | O=C(O)c1cc(-c2ccc3[nH]ccc3c2)nc2c1cnn2Cc1ccncc1 | – | – | inactive | inactive | 2.9 µM | 0.0618 µM | –
27 | O=C(O)c1cc(-c2ccc(F)cc2F)nc2c1cnn2Cc1ccncc1 | – | – | inactive | inactive | 8 µM | 0.0426 µM | –
28 | CC(C)NC(=O)c1cc(-c2ccccc2)nc2c1cnn2Cc1ccncc1 | – | – | inactive | inactive | > 100 µM | 0.164 µM | –
29 | CCCNC(=O)c1cc(-c2ccccc2)nc2c1cnn2Cc1ccncc1 | – | – | inactive | inactive | > 50 µM | 0.249 µM | –
30 | O=C(O)c1cc(-c2ccc(CO)cc2)nc2c1cnn2Cc1ccncc1 | – | – | inactive | inactive | 3.7 µM | 0.247 µM | –
31 | O=C(NC1CC1)c1cc(-c2ccccc2)nc2c1cnn2Cc1ccncc1 | – | – | inactive | inactive | > 100 µM | 0.15 µM | –
32 | O=C(O)c1cc(-c2ccc(Oc3ccccc3)cc2)nc2c1cnn2Cc1ccncc1 | 25 µM (≈ 10.6 µg/mL) | 25 µM (≈ 10.6 µg/mL) | inactive | inactive | – | – | –
